{"data": "Measurements pooled from the literature", "sample": "plasma"}
{"Compound": "C=CC(=O)NC1CCN(c2ncc3ncnc(Nc4ccc(Oc5ccc6c(c5)ncn6C)c(C)c4)c3n2)CC1", "species": "male human", "route": "oral", "dose": "60 mg", "setting": "single dose, healthy volunteers", "Cmax": "1160 nM"}
{"Compound": "O=C(COc1ccc(Cl)cc1)NC12CC(c3nnc([C@H]4C[C@@H](OC(F)(F)F)C4)o3)(C1)C2", "species": "human", "route": "oral", "dose": "260 mg", "setting": "multiple doses, once daily, steady state, healthy volunteers", "Cmax": "18600 nM"}
{"Compound": "OC[C@H]1O[C@@H](c2cc(Cc3ccc(C4CC4)cc3)c(Cl)c3c2CCO3)[C@H](O)[C@@H](O)[C@@H]1O", "species": "human", "route": "oral", "dose": "0.3 mg", "setting": "single dose, fasted", "Cmax": "4.5 ng/mL"}
{"Compound": "Cc1cc(-c2nccc3c2ccn3CC(=O)Nc2ccc(-c3cnccn3)cn2)ccn1", "species": "human", "route": "oral", "dose": "20 mg", "setting": "single dose", "Cmax": "188 nM"}
{"Compound": "COc1ccc2c(c1)CN(C(=O)CCN1CCC(Cc3ccccc3)CC1)CC[S@@+]2[O-]", "species": "male human", "route": "intravenous", "dose": "0.01 mg/kg", "setting": "healthy volunteers", "Cmax": "21.9 ng/mL"}
{"Compound": "CC(C)n1c(C2CCNCC2)nc2c([N+](=O)[O-])c(Br)c(Br)cc21", "species": "human", "route": "oral", "dose": "50 mg", "setting": "patients", "Cmax": "33.6 ng/mL"}
{"Compound": "CC(=O)N(C)[C@H]1CCN(C(=O)c2cnc3c(c2)C[C@](C)(c2ccc(F)cc2)N3)C1", "species": "male human", "route": "oral", "dose": "30 mg", "setting": "multiple doses, once daily, steady state", "Cmax": "797 nM"}
{"Compound": "COc1ccc(-c2c(Nc3ccccn3)[nH]c3c(C4=CCCCC4)c(-c4ccccc4)nn3c2=O)cc1", "species": "human", "route": "oral", "dose": "100 mg once daily", "setting": "multiple doses, patients", "Cmax": "3490 ng/mL"}
